A short description of assay [1]: (§1) Compound was tested for inhibition of TEM-3, class A of beta-lactamases. It counts as functional, Escherichia coli.
Assay [2] concerns Enterobacter cloacae. As to the kind of experiment: Compound was tested for inhibition of Ent. cloacae 908R in combination with Ceftriaxone. It counts as functional. The method in brief: (§2)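 MICs determined by serial 2-fold dilution in Mueller-Hinton broth with an inoculum of approximately 10⁵ cfu/mL. The test compound was combined with ceftriaxone.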
Assay [3] in a line: (§3) Compound was tested for inhibition of pTEM-3 from Escherichia coli in combination with Ceftriaxone. In kind it is functional. Summed up: as §2
Assay [4] deals with Pseudomonas aeruginosa. Description: Compound was tested for inhibition of Pseudomonas aeruginosa 18SH in combination with Ceftriaxone. It counts as functional. The method in brief:
as §2

For assay [5], the system named is Bacillus licheniformis. As to the kind of experiment: Compound was tested for inhibition of Bacillus licheniformis 749/C, class A of beta-Lactamases. In kind it is functional, organism-based.
In assay [6] the test system is Citrobacter freundii. As to the kind of experiment: Compound was tested for inhibition of Citrobacter freundii 1928 in combination with Ceftriaxone. It counts as functional. Summed up:
as §2

The nature of assay [7]: (§4) Compound was tested for inhibition of TEM-1, class A of beta-lactamases. It counts as functional, Escherichia coli.
A short description of assay [8]: (§5) Compound was tested for inhibition of pTEM-4 from Escherichia coli in combination with Ceftriaxone. In kind it is functional. Summed up: as §2
For assay [9], the system named is Pseudomonas aeruginosa. As to the kind of experiment: Compound was tested for inhibition of Pseudomonas aeruginosa 18SH in combination with Ceftriaxone (expressed in MIC). It counts as functional, organism-based. The method in brief: as §2
Assay [10] concerns the target Beta-lactamase (Escherichia coli K-12, UniProt P00811). As to the kind of experiment: Compound was tested for inhibition of Escherichia coli AmpC, class C of Beta-lactamase.
Assay [11] can be described thus: as §1. Details: species or system Escherichia coli.
Assay [12] can be described thus: Compound was tested for inhibition of pTEM-4 from Escherichia coli in combination with Ceftriaxone; NA = Not active. The method in brief: as §2
Assay [13] can be described thus: Compound was tested for inhibition of pTEM-3 from Escherichia coli in combination with Ceftriaxone (expressed in MIC). The method in brief:
as §2

Assay [14] addresses Beta-lactamase (Bacillus licheniformis, UniProt P00808). Description: Compound was tested for inhibition of Bacillus licheniformis 749/C, class A of Beta-lactamase.
In assay [15] the test system is Enterobacter cloacae. As to the kind of experiment: Compound was tested for inhibition of Ent. cloacae 908R in combination with Ceftriaxone (expressed in MIC). It counts as functional, organism-based. The method in brief: as §2
Assay [16] deals with Beta-lactamase (Pseudomonas aeruginosa (strain ATCC 15692 / PAO1 / 1C / PRS 101 / LMG12228), UniProt P24735). Description: Compound was tested for inhibition of Pseudomonas aeruginosa 18SH, class C of Beta-lactamase.
Chain of Beta-lactamase (Pseudomonas aeruginosa (strain ATCC 15692 / PAO1 / 1C / PRS 101 / LMG12228), UniProt P24735) (P24735 whole entry): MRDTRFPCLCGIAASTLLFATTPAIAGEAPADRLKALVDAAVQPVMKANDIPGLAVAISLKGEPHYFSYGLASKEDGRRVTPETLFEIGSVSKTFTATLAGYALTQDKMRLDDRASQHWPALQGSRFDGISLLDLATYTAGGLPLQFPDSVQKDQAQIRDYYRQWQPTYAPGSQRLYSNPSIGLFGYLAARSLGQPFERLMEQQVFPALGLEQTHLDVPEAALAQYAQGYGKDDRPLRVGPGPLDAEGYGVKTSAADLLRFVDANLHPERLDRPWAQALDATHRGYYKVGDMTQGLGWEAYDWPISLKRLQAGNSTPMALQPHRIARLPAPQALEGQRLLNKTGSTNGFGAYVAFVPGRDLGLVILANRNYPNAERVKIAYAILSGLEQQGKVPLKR
Assay [17] is described as follows: as §4. Also on record: species or system Escherichia coli.
Assay [18] has as its system Citrobacter freundii. As to the kind of experiment: (§6) Compound was tested for inhibition of Citrobacter freundii 1928 in combination with Ceftriaxone (expressed in MIC). In kind it is functional, organism-based. The method in brief:
as §2

In assay [19] the test system is Citrobacter freundii. Description: Compound was tested for inhibition of Citrobacter freundii 1928 in combination with Ceftriaxone; Not active. In kind it is functional, organism-based. Summed up: as §2
Assay [20] is described as follows: Compound was tested for inhibition of Penicillin-binding protein 2x from Streptococcus pneumoniae. Summed up:
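S. pneumoniae PBP 2x was assayed as recombinant soluble protein. IC₅₀ values are reported in µM.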

Assay [21] can be described thus: Compound was tested for inhibition of Penicillin-binding protein 1 from Staphylococcus aureus (Schoch).
For assay [22], the target named is Beta-lactamase (Citrobacter freundii, UniProt P05193). Description: Compound was tested for inhibition of Citrobacter freundii 1928, class C of Beta-lactamase.
Chain of Beta-lactamase (Citrobacter freundii, UniProt P05193) (P05193 whole entry): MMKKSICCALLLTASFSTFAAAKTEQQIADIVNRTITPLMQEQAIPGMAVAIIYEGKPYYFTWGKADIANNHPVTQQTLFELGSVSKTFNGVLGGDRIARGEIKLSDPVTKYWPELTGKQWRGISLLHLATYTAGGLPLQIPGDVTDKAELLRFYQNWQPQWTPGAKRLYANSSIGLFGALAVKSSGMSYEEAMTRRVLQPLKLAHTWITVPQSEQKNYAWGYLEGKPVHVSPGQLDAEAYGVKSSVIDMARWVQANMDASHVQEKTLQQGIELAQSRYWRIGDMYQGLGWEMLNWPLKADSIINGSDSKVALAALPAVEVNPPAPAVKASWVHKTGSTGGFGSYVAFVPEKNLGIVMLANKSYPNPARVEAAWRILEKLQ
The subject of assay [23] is Escherichia coli. The description is as §3. Summed up: as §2
For assay [24], the target named is T1, Penicillin-binding protein 1B (Escherichia coli K-12, UniProt P02919).
T1 sequence (P02919 whole entry): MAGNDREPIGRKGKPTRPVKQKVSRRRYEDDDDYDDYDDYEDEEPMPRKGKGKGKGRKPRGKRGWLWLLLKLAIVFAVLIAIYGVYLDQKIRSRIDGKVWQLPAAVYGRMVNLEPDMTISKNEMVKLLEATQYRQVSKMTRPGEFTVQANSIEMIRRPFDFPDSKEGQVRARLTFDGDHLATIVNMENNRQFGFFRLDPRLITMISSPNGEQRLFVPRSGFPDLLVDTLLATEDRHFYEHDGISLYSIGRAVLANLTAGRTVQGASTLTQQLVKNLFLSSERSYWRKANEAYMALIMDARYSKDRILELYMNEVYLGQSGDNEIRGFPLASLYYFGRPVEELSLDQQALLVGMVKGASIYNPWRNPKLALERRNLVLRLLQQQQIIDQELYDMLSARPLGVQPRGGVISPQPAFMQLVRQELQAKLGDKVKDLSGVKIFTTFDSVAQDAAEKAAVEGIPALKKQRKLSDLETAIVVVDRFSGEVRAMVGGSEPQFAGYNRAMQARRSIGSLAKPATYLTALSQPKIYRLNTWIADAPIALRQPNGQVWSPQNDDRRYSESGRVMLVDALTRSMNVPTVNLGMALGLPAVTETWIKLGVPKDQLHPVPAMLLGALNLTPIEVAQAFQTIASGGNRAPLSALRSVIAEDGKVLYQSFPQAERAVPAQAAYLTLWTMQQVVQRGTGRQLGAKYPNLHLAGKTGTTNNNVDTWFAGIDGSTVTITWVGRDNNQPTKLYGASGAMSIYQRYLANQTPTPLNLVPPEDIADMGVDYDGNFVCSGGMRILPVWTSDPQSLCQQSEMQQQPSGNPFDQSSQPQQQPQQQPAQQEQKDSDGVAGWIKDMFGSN
As to the kind of experiment: Compound was tested for inhibition of Penicillin-binding protein 1b from Escherichia coli. Summed up: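 Penicillin binding was assayed on membrane fragments from E. coli W3110 or S. aureus Schoch, using ¹⁴C-labeled benzylpenicillin as the probe. IC₅₀ values are reported in µM.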

Assay [25] addresses Penicillin-binding protein 4 (Staphylococcus aureus, UniProt P72355). Description: Compound was tested for inhibition of Penicillin-binding protein 4 from Staphylococcus aureus (Schoch).
The subject of assay [26] is Escherichia coli. Described as §5. Summed up: as §2
In assay [27] the test system is Citrobacter freundii. Described as §6. It counts as functional, organism-based. This is another data set of the same source.

This passage reports IC50, MIC and NA results from ChEMBL document CHEMBL1129642, “Design, synthesis, and evaluation of 2 beta-alkenyl penam sulfone acids as inhibitors of beta-lactamases” (J Med Chem, 1996).

Calls of active or inactive are those of the source. The rule behind the calls is not given here.

Chain of Beta-lactamase (Bacillus licheniformis, UniProt P00808) (P00808 whole entry): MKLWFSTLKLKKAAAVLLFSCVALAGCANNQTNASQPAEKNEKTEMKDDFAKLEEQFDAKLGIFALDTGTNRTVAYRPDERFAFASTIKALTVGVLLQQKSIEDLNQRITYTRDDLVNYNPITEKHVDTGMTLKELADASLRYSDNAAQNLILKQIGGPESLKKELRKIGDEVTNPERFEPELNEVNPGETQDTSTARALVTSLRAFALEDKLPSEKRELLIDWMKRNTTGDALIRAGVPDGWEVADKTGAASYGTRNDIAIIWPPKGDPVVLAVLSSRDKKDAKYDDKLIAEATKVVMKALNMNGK
Chain of Beta-lactamase (Escherichia coli K-12, UniProt P00811) (P00811 whole entry): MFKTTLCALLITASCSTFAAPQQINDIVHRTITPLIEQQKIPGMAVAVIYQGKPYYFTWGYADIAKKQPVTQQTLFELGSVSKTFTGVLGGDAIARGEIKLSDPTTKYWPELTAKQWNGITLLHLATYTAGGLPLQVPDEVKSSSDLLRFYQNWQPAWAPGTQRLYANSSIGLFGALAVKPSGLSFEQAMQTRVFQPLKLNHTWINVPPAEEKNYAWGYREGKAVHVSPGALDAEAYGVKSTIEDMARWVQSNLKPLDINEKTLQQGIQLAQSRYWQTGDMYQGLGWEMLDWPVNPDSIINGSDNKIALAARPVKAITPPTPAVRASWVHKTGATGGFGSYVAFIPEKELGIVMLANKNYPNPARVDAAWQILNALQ
Chain of Penicillin-binding protein 4 (P72355 whole entry): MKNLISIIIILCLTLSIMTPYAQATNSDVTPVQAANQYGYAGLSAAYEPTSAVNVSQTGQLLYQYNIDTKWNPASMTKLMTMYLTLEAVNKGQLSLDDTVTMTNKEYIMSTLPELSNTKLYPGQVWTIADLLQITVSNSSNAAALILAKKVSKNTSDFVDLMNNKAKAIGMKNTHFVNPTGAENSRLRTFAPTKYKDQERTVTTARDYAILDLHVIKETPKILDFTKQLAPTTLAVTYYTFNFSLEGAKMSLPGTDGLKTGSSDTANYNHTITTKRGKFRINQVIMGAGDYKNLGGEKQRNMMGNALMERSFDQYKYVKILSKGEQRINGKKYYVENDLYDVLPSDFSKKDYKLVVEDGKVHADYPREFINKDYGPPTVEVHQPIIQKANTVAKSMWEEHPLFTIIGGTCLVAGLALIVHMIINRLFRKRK

A word on the IC50: it is the concentration that gives 50% inhibition. As to `C[C@]1(/C=C\Cl)[C@H](C(=O)[O-])N2C(=O)C[C@H]2S1(=O)=O.[Na+]`, the IC50 stood at 0.06 µM in assay [1], 6.6 µM in assay [5] and 5.6 µM in assay [7]. The MIC in [2] came out at 4 µg/mL; in assay [3], 0.25 µg/mL; in assay [4], 4 µg/mL; in [6], 4 µg/mL; in assay [8] it was 1 µg/mL.

Turning to `CCOC(=O)/C=C\[C@@]1(C)[C@H](C(=O)O)N2C(=O)C[C@H]2S1(=O)=O`, the MIC in assay [9] is above 16 µg/mL; in [12], “Not Active”; in assay [13], below 0.25 µg/mL; in [15] it was 8 µg/mL; in assay [18], 4 µg/mL. In addition, the IC50 was found to be 61 µM in assay [10]; 0.46 µM in [11]; 2.9 µM in assay [14]; 15 µM in [16]; 14 µM in assay [17].

`C[C@]1(C=CC(N)=O)[C@H](C(=O)O)N2C(=O)C[C@H]2S1(=O)=O`: the IC50 in assay [1] was 0.054 µM; in assay [5], 6 µM; in assay [7] it was 13 µM. The MIC was 8 µg/mL in [2], below 0.25 µg/mL in assay [3], 16 µg/mL in [4] and 0.5 µg/mL in assay [8]. In [19], the NA entry is “inactive”.

As for `C[C@]1(/C=C\c2ccccn2)[C@H](C(=O)[O-])N2C(=O)C[C@H]2S1(=O)=O.[Na+]`, the MIC is 32 µg/mL in assay [2]; above 16 µg/mL in assay [4]; 1 µg/mL in assay [23]; 8 µg/mL in [6]; 4 µg/mL in assay [26]. Besides, the half-inhibitory concentration (IC50) in [20] stood at 4.5 µM; in assay [21], 15 µM; in assay [10], 46 µM; in assay [11], 0.092 µM; in [14], 2.3 µM; in assay [22], 1 µM. Besides, the IC50 is 15 µM in [16], above 10000 µM in [24], 15 µM in assay [25] and 19 µM in assay [17].

With `C[C@]1(/C=C/c2nnco2)[C@H](C(=O)[O-])N2C(=O)C[C@H]2S1(=O)=O.[Na+]`, the IC50 in assay [1] amounted to 0.22 µM; in assay [5], 1.7 µM; in [7] it was 12 µM. In addition, the MIC in [2] is 8 µg/mL; in assay [3] it was 0.5 µg/mL; in [4] it was 16 µg/mL; in [6], 4 µg/mL; in [8], 2 µg/mL.

As to `C[C@]1(C=CCO)[C@H](C(=O)[O-])N2C(=O)C[C@H]2S1(=O)=O.[Na+]`, the half-maximal inhibitory concentration (IC50) came to 0.6 µM in assay [1], 3.6 µM in [5] and 6.5 µM in assay [7]. The MIC in assay [2] is 8 µg/mL; in assay [3] it was 0.5 µg/mL; in assay [4], 16 µg/mL; in assay [6], 8 µg/mL; in assay [8], 2 µg/mL.

`C[C@]1(/C=C\c2cncs2)[C@H](C(=O)[O-])N2C(=O)C[C@H]2S1(=O)=O.[Na+]`: the MIC in [2] is 16 µg/mL; in assay [4] it was above 16 µg/mL; in assay [23], 0.5 µg/mL; in assay [6] it was 16 µg/mL; in assay [26], 4 µg/mL. For the same compound, the IC50 was 4.8 µM in [20]; 2.7 µM in [10]; 0.054 µM in [11]; 0.54 µM in [14]; 0.41 µM in assay [22]; 8.9 µM in assay [16]. Further, the IC50 in assay [24] was above 10000 µM; in assay [17], 13 µM.

`C[C@]1(/C=C\C(N)=O)[C@H](C(=O)O)N2C(=O)C[C@H]2S1(=O)=O`: the 50% inhibitory concentration (IC50) was determined as 0.13 µM in [1], 3.4 µM in [5] and 1.2 µM in assay [7]. In addition, the MIC in assay [2] was 4 µg/mL; in assay [3], 0.25 µg/mL; in assay [4], 4 µg/mL; in assay [6], 2 µg/mL; in [8] it was 2 µg/mL.

Consider `C[C@]1(/C=C/c2cncs2)[C@H](C(=O)O)N2C(=O)C[C@H]2S1(=O)=O`, for which the MIC in [2] is above 16 µg/mL; in assay [4], 16 µg/mL; in assay [23], 1 µg/mL; in [6], 8 µg/mL; in assay [26], 4 µg/mL. The IC50 in assay [20] is 50 µM; in [10], 45 µM; in assay [11], 0.16 µM; in [14] it was 5.4 µM; in assay [22] it was 1.3 µM; in [16] it was 0.54 µM. Also, the results for the IC50 in assay [24] and in [17] were above 10000 µM and 8.5 µM, respectively.

Take `CON(C)C(=O)/C=C\[C@@]1(C)[C@H](C(=O)[O-])N2C(=O)C[C@H]2S1(=O)=O.[Na+]`: the 50% inhibitory concentration (IC50) in assay [1] was determined as 0.18 µM; in assay [5], 4.4 µM; in assay [7], 12 µM. In addition, the MIC in assay [2] was 16 µg/mL; in assay [3], 0.5 µg/mL; in assay [4], above 16 µg/mL; in assay [6], 8 µg/mL; in [8], 2 µg/mL.

In the case of `C[C@]1(/C=C\C#N)[C@H](C(=O)O)N2C(=O)C[C@H]2S1(=O)=O`, the MIC in assay [9] came out at 16 µg/mL; in assay [27] it was 2 µg/mL; in assay [15] it was 4 µg/mL. In [5], this compound gave an IC50 of 0.32 µM.
